From ChEMBL document CHEMBL3994627, “Positional isomers of bispyridine benzene derivatives induce efficacy changes on mGlu5 negative allosteric modulation” (Eur J Med Chem, 2017)

Columns and labels:
[1] = molecular target: Metabotropic glutamate receptor 5 (Rattus norvegicus) (UniProt P31424); experiment: Ratio of IC50 for negative allosteric modulation of rat N-terminal HA-tagged mGlu5 receptor expressed in HEK293 cells under dark condition to IC50 for negative allosteric modulation of rat N-terminal HA-tagged mGlu5 receptor expressed in HEK293 cells under violet light illumination; format: cell-based
Chain of Metabotropic glutamate receptor 5 (Rattus norvegicus) (P31424 21-1203 limits assumed): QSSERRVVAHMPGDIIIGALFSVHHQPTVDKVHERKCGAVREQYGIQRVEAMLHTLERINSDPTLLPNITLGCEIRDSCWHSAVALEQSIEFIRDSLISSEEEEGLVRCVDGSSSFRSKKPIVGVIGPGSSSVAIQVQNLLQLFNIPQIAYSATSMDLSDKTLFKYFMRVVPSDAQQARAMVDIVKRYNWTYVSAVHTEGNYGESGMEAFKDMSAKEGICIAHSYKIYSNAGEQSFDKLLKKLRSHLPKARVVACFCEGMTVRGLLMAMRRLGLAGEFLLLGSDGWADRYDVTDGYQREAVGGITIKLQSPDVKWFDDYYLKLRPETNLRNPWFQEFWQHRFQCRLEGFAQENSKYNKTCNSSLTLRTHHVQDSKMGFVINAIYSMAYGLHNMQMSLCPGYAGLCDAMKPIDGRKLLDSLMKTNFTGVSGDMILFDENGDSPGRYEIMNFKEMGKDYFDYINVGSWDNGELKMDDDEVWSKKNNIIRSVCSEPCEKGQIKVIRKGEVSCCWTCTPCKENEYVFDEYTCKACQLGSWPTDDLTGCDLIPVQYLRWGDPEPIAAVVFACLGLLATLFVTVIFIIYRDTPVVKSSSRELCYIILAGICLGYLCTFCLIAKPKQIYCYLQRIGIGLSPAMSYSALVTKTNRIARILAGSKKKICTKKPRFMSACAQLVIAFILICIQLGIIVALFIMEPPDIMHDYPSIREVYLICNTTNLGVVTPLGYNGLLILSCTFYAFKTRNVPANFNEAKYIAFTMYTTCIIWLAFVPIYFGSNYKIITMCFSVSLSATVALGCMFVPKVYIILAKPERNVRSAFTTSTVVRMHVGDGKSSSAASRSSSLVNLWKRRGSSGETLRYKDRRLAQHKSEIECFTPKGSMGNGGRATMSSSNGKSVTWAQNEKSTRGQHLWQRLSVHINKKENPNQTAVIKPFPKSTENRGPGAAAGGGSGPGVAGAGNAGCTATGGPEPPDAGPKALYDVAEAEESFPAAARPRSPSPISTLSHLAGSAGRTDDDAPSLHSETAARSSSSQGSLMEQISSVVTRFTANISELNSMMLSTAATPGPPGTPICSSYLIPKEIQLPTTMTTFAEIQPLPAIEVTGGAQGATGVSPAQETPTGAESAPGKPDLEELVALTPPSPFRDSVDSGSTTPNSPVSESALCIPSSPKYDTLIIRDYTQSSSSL
Procedure, shortened: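 HEK293 cells expressing rat HA-mGlu5 and EAAC1 were stimulated with 100 nM quisqualate plus compound for 30 min at 37°C. Part of each plate was kept dark under foil; the rest was lit continuously at 380 nm from an LED plate. After a single wash, IP was measured by HTRF. Value is IC50 (dark) divided by IC50 (violet). Curves used ≥3 independent replicates.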

[2] = molecular target: Metabotropic glutamate receptor 5 (Rattus norvegicus, UniProt P31424); experiment: (§1) Negative allosteric modulation of rat N-terminal HA-tagged mGlu5 receptor expressed in HEK293 cells co-expressing N-terminal HA-tagged EAAC1 assessed as inhibition of quisqualate-induced inositol phosphate accumulation after 30 mins by HTRF assay; format: functional, cell-based
Chain of Metabotropic glutamate receptor 5 (Rattus norvegicus, UniProt P31424) (P31424 whole entry): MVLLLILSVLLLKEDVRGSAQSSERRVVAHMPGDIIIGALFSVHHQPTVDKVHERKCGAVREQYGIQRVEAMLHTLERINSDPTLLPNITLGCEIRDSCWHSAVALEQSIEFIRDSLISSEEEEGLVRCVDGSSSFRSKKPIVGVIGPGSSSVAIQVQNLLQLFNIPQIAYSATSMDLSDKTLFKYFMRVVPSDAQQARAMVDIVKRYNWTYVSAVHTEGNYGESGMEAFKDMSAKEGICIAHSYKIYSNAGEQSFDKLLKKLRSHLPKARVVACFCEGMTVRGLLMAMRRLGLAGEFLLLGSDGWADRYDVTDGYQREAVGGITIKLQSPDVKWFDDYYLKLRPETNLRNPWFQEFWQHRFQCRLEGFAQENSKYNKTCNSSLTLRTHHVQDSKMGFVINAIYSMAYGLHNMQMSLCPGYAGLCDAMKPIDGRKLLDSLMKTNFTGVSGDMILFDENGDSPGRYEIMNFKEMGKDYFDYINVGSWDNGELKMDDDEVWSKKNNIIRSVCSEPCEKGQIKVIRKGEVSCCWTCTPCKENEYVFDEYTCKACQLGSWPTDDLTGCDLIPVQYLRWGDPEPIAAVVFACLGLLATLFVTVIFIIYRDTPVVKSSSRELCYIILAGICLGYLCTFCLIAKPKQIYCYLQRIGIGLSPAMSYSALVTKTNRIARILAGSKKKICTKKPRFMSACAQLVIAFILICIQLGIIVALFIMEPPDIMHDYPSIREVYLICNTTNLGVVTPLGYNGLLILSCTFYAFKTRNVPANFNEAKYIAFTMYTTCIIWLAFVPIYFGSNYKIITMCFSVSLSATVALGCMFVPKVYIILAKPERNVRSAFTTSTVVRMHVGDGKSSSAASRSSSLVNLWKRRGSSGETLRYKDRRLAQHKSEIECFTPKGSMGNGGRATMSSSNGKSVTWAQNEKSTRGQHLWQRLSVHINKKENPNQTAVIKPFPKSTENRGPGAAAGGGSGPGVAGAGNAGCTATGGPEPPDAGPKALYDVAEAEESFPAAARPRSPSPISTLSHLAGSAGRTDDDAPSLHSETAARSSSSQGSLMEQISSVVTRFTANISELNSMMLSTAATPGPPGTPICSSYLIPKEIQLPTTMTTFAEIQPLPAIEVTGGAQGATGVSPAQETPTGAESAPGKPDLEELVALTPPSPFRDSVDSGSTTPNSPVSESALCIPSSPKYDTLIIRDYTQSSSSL
Procedure, shortened: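 Rat mGlu5 (N-terminal HA tag) and EAAC1 were co-transfected into HEK293 cells by electroporation and seeded at 1.5 × 10^5 cells/well. Medium was changed to glutamate-free DMEM at least 4 h before the run. Next day, cells got 100 nM quisqualate plus compound for 30 min at 37°C, 5% CO2, then were washed once. IP accumulation was read by IP-One HTRF. Dose-response used ≥3 independent replicates.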

[3] = molecular target: Metabotropic glutamate receptor 5 (Rattus norvegicus) (UniProt P31424); experiment: as §1, with “accumulation by measuring difference in efficacy between dark condition and violet light illumination” for “accumulation”; format: functional, cell-based; design: scale not given: the % may be the effect or the level left
Procedure, shortened: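 Quisqualate (100 nM) and compound were applied for 30 min at 37°C to HEK293 cells expressing rat HA-mGlu5 and EAAC1. Wells sat over an LED plate 2–3 cm away: foil-covered wells stayed dark, the rest got continuous 380 nm light. Cells were washed once before lysis, then IP-One HTRF was read. Value is the efficacy difference (%), dark minus violet.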

[4] = molecular target: Metabotropic glutamate receptor 5 (Rattus norvegicus) (UniProt P31424); experiment: Negative allosteric modulation of rat N-terminal HA-tagged mGlu5 receptor expressed in HEK293 cells co-expressing N-terminal HA-tagged EAAC1 assessed as inhibition of quisqualate-induced inositol phosphate accumulation after 30 mins by HTRF assay relative to fenobam; format: functional, cell-based
Procedure, shortened: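 Dose-response was run in HEK293 cells expressing rat HA-mGlu5 and EAAC1, under 100 nM quisqualate with compound for 30 min at 37°C, in dark conditions. IP-One HTRF read-out. Efficacy was taken from the bottom of the dose-response curve and normalised between 0% and 100% of the fenobam response.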

[5] = molecular target: Metabotropic glutamate receptor 5 (Homo sapiens, UniProt P41594); experiment: Negative allosteric modulation of mGlu5 receptor (unknown origin)
Chain of Metabotropic glutamate receptor 5 (Homo sapiens, UniProt P41594) (P41594 whole entry): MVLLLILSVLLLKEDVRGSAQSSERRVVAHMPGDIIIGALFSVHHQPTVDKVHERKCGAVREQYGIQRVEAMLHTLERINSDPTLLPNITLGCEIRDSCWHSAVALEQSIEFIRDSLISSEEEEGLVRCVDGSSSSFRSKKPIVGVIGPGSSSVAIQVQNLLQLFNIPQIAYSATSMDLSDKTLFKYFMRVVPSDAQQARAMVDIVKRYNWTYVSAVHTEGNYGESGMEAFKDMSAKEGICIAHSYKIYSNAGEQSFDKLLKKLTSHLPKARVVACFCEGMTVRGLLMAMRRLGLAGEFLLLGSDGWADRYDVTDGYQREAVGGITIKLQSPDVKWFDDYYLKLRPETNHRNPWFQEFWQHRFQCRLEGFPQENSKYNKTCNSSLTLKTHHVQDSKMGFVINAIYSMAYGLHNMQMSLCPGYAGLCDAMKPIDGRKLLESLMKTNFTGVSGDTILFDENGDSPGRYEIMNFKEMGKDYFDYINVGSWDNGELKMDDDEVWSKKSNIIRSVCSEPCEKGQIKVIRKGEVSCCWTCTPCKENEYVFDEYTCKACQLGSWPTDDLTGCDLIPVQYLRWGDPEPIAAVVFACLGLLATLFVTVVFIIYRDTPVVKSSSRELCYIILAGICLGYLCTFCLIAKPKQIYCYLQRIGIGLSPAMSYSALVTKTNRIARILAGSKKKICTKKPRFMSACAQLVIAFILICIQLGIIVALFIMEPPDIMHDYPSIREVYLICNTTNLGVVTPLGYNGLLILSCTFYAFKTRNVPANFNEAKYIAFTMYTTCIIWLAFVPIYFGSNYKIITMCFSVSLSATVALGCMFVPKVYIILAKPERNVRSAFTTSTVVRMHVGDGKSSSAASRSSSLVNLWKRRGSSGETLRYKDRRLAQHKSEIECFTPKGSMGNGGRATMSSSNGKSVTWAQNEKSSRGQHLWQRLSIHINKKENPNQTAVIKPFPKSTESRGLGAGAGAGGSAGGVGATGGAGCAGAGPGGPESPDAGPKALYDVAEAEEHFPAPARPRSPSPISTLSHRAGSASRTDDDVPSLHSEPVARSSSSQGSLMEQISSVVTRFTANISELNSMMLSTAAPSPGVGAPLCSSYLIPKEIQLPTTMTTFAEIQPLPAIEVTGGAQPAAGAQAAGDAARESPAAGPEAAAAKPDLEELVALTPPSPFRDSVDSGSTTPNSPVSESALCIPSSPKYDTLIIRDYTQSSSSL

Ratio IC50 [1] | IC50 [2] [nM] | Activity [3] [%] | Efficacy [4] [%] | IC50 [5] [nM] | Structure (SMILES)
2.9 | 3090 | 15 | 35 |  | C(#Cc1ccccn1)c1ccc(/N=N\c2ccccn2)cc1
1.3 | 960 | 9 | 115 |  | C(#Cc1ccccn1)c1cccc(/N=N/c2ccccn2)c1

Continued, compound first:

Structure (SMILES) | Ratio IC50 [1] | IC50 [2] [nM] | Activity [3] [%] | Efficacy [4] [%] | IC50 [5] [nM]
c1ccc(/N=N/c2ccc(/N=N/c3ccccn3)cc2)nc1 | 1.2 | 6130 | -1 | 19 | 
Cc1cc(C)c(N)c(C#Cc2cccc(F)c2)n1 [RASEGLURANT] |  |  |  |  | 17
C(#Cc1ccccn1)c1ccc(C#Cc2ccccn2)cc1 |  | 1210 |  | 42 | 
C(#Cc1ccccn1)c1cccc(C#Cc2ccccn2)c1 |  | 430 |  | 114 | 
c1ccc(/N=N/c2cccc(/N=N/c3ccccn3)c2)nc1 | 2.2 | 4920 | 15 | 114 | 
